For one series, the system named is caspase-3. Description: Caspase-3 cleavage. It is filed as cell-based, human. The note with it: MDA-MB-231. The gist of the method: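 MDA-MB-231 cells, grown in DMEM with 10% heat-inactivated FBS at 37 °C and 5% CO2, were exposed to test compound for 48 h and lysed on ice in RIPA buffer with protease/phosphatase inhibitors. Equal protein was run on SDS-PAGE and blotted to PVDF. Blots were probed for cleaved caspase-3 and total caspase-3 (1:1000), with β-tubulin (1:2000) as loading control. Detection used goat anti-rabbit HRP secondary and chemiluminescence; bands were quantified by densitometry.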

The subject of series [1] is MDA-MB-231 cells. Description: Induction of apoptosis in MDA-MB-231 cells. It is filed as cell-based, human. The settings on record: 1 μM, 48 hours.
In series [2] the test system is MDA-MB-231 cells. Put plainly: Cell cycle analysis in MDA-MB-231 cells. Type of series: cell-based, human.
Another series has as its system FGFR1. Description: pFGFR1 immunoblot in MDA-MB-231 cells with and without bFGF. It is filed as cell-based, human. The note with it: 3 μM and 6 μM, in the presence of bFGF, 48 hours. The gist of the method:
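Phospho-FGFR1 (1:1000) western blot used MDA-MB-231 lysates after 48 h exposure to test compound, with or without the natural ligand bFGF. Lysis was on ice in RIPA buffer with protease/phosphatase inhibitors, followed by SDS-PAGE of equal protein and transfer to PVDF. β-tubulin (1:2000) served as loading control. Detection used HRP anti-rabbit secondary and chemiluminescence, then band densitometry; n = 3.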
A general note: A western blot detects proteins with antibodies after separation by electrophoresis.

The nature of series [3]: Liver microsomal stability. Type of series: in vitro ADME. The settings on record: rat liver microsomes, up to 60 minutes, compared with PFL. The method, boiled down: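 Pooled male Sprague-Dawley rat liver microsomes were diluted to a 6.2% mixture in warm potassium-phosphate buffer. Test compound, diluted to 5 μM from a DMSO stock, was mixed with NADPH regenerating solution and prewarmed to 37 °C. Microsomes were then added and incubated 1 h at 37 °C with shaking. Aliquots at 0, 5, 15, 30 and 60 min were quenched in ice-cold acetonitrile, centrifuged at 4 °C and analysed by LC-MS/MS. Percent remaining was calculated from peak-area ratios versus T=0. Results are mean ± SEM, three experiments in triplicate.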
For orientation: Microsomes from liver hold many membrane-bound enzymes, among them those of drug oxidation.

The test system of series [4] is GPCRs expressed in the brain. Put plainly: Primary binding assay at selected CNS receptors. The settings on record: 10 μM. The method, boiled down:
(§1)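 […] primary binding screen across a panel of brain-expressed CNS receptors, including GPCRs, with test compound at 10 μM. The read-out is % inhibition of binding at each receptor, reported as mean ± SEM of four independent experiments. Receptors are grouped by >50% and >90% inhibition.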

The target in the next series is dopamine transporter (Homo sapiens, UniProt Q01959). Description: NIMH PDSP binding assay at dopamine transporter.
The subject of series [5] is dopamine receptors (subtypes D1-D5). Description: Primary binding assay at dopamine receptors. The note with it: 10 μM. The method, boiled down: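 Primary binding screen across a CNS GPCR panel, run through the NIMH screening programme at UNC Chapel Hill. Test compound at 10 μM; read-out is % inhibition as mean ± SEM of four independent experiments. Ki was not evaluated for receptors with under 50% activity.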

Series [6] can be described thus: In vivo BBB permeability, plasma and brain distribution by LC-MS/MS. More on the design: species or system C57 mice. The gist of the method: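 Male and female C57 mice, 8 weeks old and about 20 g, received a single i.p. 10 mg/kg dose of test compound in 2.5% ethanol, 2.5% DMSO, 5% Tween 80, 25% PEG 400 and 65% PBS. Blood was drawn under anaesthesia at 0, 0.5, 1, 6, 24 and 48 h. Brains were taken after cardiac perfusion and homogenised in PBS (1:3 w/v). Samples were acetonitrile-precipitated with internal standard and quantified by positive-ESI MRM LC-MS/MS against blank-matrix calibration curves. Results are mean ± SEM of 2–4 experiments.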

Another series has as its system serotonin receptors. Put plainly: Primary binding assay at serotonin receptors. The settings on record: 10 μM. The method, boiled down:
as §1

For series [7], the system named is MDA-MB-231 triple-negative breast cancer cells. Put plainly: MTT cytotoxicity assay on MDA-MB-231 cells. It is filed as cell-based, human. The method, boiled down: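 MDA-MB-231 cells were kept in DMEM with 10% heat-inactivated FBS and antibiotic-antimycotic at 37 °C, 5% CO2, and tested for mycoplasma. Cells were seeded at 8000/well, grown 24 h, then screened at 20 μM. Dose series of 0–25 μM were given in 2% FBS DMEM with 0.1% final DMSO for 48 h. MTT (0.5 mg/mL) was added for 2 h at 37 °C, formazan dissolved in DMSO and read at 570 nm. IC50 was fitted from three independent experiments.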
In general terms: Tetrazolium assays rely on reduction of a dye to a coloured formazan, in cell work by metabolically active cells.

As usually defined, the Tmax is the time from dosing to the highest level.

dopamine transporter, sequence (Q01959 whole entry): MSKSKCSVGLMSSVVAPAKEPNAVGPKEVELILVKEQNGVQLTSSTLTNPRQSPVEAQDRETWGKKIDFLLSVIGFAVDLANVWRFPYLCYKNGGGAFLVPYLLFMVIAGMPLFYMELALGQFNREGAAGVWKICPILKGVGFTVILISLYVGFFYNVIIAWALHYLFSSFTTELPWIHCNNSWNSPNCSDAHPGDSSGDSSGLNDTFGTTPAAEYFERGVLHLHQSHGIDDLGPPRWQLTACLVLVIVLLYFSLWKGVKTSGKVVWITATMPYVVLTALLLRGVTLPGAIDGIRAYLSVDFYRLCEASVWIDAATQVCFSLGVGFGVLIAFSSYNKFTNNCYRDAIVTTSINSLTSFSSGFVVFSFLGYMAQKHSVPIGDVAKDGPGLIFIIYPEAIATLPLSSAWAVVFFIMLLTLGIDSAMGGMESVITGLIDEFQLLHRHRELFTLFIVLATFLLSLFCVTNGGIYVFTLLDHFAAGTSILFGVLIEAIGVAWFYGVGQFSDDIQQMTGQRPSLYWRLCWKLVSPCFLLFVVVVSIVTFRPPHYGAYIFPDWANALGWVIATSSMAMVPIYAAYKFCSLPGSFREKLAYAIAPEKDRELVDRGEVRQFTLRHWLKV

In the case of `O=C(NCCCCC(c1ccc(F)cc1)c1ccc(F)cc1)Nc1ccc([N+](=O)[O-])c(C(F)(F)F)c1` [4q, 1-(5,5-bis(4-fluorophenyl)pentyl)-3-(4-nitro-3-(trifluoromethyl)phenyl)urea], the “caspase-3 cleavage and activation” value in the series on caspase-3 is “capable of caspase-3 cleavage and activation”. Besides, in the series on MDA-MB-231 cells [1], the induction of apoptosis result is given as “significant induction of apoptosis”. Also, in the series on MDA-MB-231 cells [2], the “effect on cell cycle” value was “did not affect the cell cycle”. The “phosphorylation of FGFR1” value with FGFR1 was “completely abrogated phosphorylation of FGFR1”. In addition, in [3], the “metabolic stability in liver microsomes” value is listed as “preferred metabolic stability over PFL”.
Regarding `OC1(c2ccc(Cl)c(C(F)(F)F)c2)CCN(CCCC(c2ccc(F)cc2)c2ccc(F)cc2)CC1` [PFL, penfluridol], in [4], the “number of receptors (GPCRs) inhibited at the level above 50%” value is listed as 28.
`O=C(Nc1ccc(Cl)c(C(F)(F)F)c1)N1CCC(CC(c2ccc(F)cc2)c2ccc(F)cc2)CC1` [19b, 4-(2,2-bis(4-fluorophenyl)ethyl)-N-(4-chloro-3-(trifluoromethyl)phenyl) piperidine-1 carboxamide]: the “DAT inhibitory activity (in words)” value on dopamine transporter is listed as “abolished DAT activity”.
For `CC(=O)Nc1cc(NC(=O)NCCCCC(c2ccc(F)cc2)c2ccc(F)cc2)ccc1Cl` [4o, N-(5-(3-(5,5-bis(4-fluorophenyl)pentyl)ureido)-2-chlorophenyl)acetamide], the “decrease in affinity to DAT compared to 4l” value at dopamine transporter turned out to be 100 fold.
`O=C(NCCCCC(c1ccc(F)cc1)c1ccc(F)cc1)Nc1ccc(Cl)cc1` [4a, 1-(5,5-bis(4-fluorophenyl)pentyl)-3-(4-chlorophenyl)urea]: the “interaction with dopamine receptors (subtypes D1-D5)” value in [5] is given as “no significant interaction”. The Tmax in series [6] (both, C57, mouse, in vivo, ip, 10 mg/kg) turned out to be 1 h. Besides, in [6] (mice, 10 mg/kg i.p.), the “ability to cross the BBB in vivo” value is “retained activity to cross the BBB”. Moreover, in [6] (mice, 10 mg/kg single i.p., plasma and brain (Fig. 3)), the peak concentration entry is “approximately 1000 nM”. The “activity at serotonin receptors” value in the series on serotonin receptors was “no activity at serotonin receptors, except for 5HT-2C”.
Turning to `CN(CCCCC(c1ccc(F)cc1)c1ccc(F)cc1)C(=O)N(C)c1ccc(Cl)c(C(F)(F)F)c1` [compound 15, 1-(5,5-bis(4-fluorophenyl)pentyl)-3-(4-chloro-3-(trifluoromethyl)phenyl)-1,3-dimethylurea], on dopamine transporter, the “DAT inhibitory activity (in words)” value was “inactive as a DAT inhibitor”.
With `O=C(NCCCCC(c1ccc(F)cc1)c1ccc(F)cc1)Nc1ccc(Cl)c(C(F)(F)F)c1` [4l, 1-(5,5-bis(4-fluorophenyl)pentyl)-3-(4-chloro-3-(trifluoromethyl)phenyl)urea], the “metabolic stability in liver microsomes” value in series [3] is “preferred metabolic stability over PFL”.
Turning to `O=C(NCCCCC(c1ccc([N+](=O)[O-])cc1)c1ccc([N+](=O)[O-])cc1)Nc1ccc(Cl)c(C(F)(F)F)c1` [8g, 1-(5,5-bis(4-nitrophenyl)pentyl)-3-(4-chloro-3-(trifluoromethyl)phenyl)urea], the “optimization of cytotoxicity relative to hit molecule 4a” value in [7] was determined as 6 fold.

The values are drawn from paper PMC7744370 (European journal of medicinal chemistry, 2020).
